Data as given in ChEMBL document CHEMBL1151690, “The design, synthesis, and anti-tumor mechanism study of N-phosphoryl amino acid modified resveratrol analogues” (Bioorg Med Chem, 2008).
Active and inactive are the calls of the source. The calls are words filed in the database; no cut-off is given here.

How the values were obtained:
[1] = Antiproliferative activity against human CNE1 cells after 72 hrs by MTT assay; assay type: functional, cell-based; conditions: CNE
Procedure, shortened: (§1)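 MTT assay. Cells were grown in DMEM with 10% FBS, penicillin and streptomycin at 37 °C in 5% CO2, seeded in 96-well plates and exposed to compounds at 0.5–100 μM for 72 h. They were then given MTT (5 mg/ml) for 4 h, the formazan was dissolved in DMSO and A595 was read. IC50 is the mean ± SEM of three experiments.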

[2] = (§2) Antiproliferative activity against human CNE2 cells after 72 hrs by MTT assay; assay type: functional, cell-based; conditions: CNE-2, 72 h; procedure, shortened: as §1
CNE-2 [3] = experiment: Induction of apoptosis in human CNE2 cells assessed as DNA fragmentation at 50 uM after 24 hrs by agarose gel electrophoresis; assay type: functional, cell-based
Procedure, shortened: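 CNE-2 cells were treated at 50 μM for 24 h, with untreated cells as control. DNA was obtained by standard digestion and organic extraction, run on a 2% agarose gel and stained with ethidium bromide to detect ladders.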

[4] = Cell cycle arrest in human CNE2 cells assessed as accumulation at sub-G0-G1 phase visualized by propidium iodide staining at 50 uM after 24 hrs by flow cytometry; assay type: functional, cell-based; conditions: CNE-2
Procedure, shortened: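 CNE-2 cells were treated at 50 μM for 24 h, stained with propidium iodide and analysed by flow cytometry of DNA-content histograms. Apoptotic events were scored as the sub-G0–G1 population, and the cell-cycle phase distribution was also recorded.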

CNE-2 [5] = experiment: as §2; assay type: functional, cell-based; procedure, shortened: as §1
HeLa = experiment: Antiproliferative activity against human HeLa cells after 72 hrs by MTT assay; assay type: functional, cell-based
Procedure, shortened: (§3)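 IC50 from 72 h of compound treatment, reported as the mean ± SEM of three experiments, with significance set at P < 0.05.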

K562 = experiment: Antiproliferative activity against human K-562 cells after 72 hrs by MTT assay; assay type: functional, cell-based; conditions: K562, 72 h; procedure, shortened: as §3
CNE-2 [6] = experiment: Antiproliferative activity against human CNE2 cells at 5.19 uM by MTT assay; assay type: functional, cell-based; conditions: TDE = time-dependent effect
CNE-2 [7] = experiment: Induction of apoptosis in human CNE2 cells assessed as caspase 3-mediated PARP cleavage at 50 uM after 24 hrs by enhanced chemiluminescence detection; assay type: functional, cell-based
Procedure, shortened: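 CNE-2 cells were treated at 50 μM for 24 h and lysed on ice for 30 min in Tris/EDTA/NaCl/SDS/Triton/deoxycholate/PMSF buffer. Cytosolic protein (25 μg, 15,000g supernatant) was run on 12% SDS-PAGE and blotted to nitrocellulose. Blots were probed with anti-PARP (1:1000) in milk block, and the 89 kDa cleaved band was detected by ECL.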

CNE-2 [8] = experiment: Induction of apoptosis in human CNE2 cells assessed as late stage apoptotic cell count at 10 uM after 24 hrs by Annexin-V-FITC/PI binding assay; assay type: functional
Procedure, shortened: (§4)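 CNE-2 cells were treated at 5, 10, 25 or 50 μM for 24 h, collected, washed in ice-cold PBS, stained with Annexin-V-FITC and PI, and analysed by flow cytometry. Annexin-V+/PI− cells were counted as early apoptotic and double-positive cells as late apoptotic.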

CNE-2 [9] = experiment: Induction of apoptosis in human CNE2 cells assessed as early stage apoptotic cell count at 50 uM after 24 hrs by Annexin-V-FITC/PI binding assay; assay type: functional; procedure, shortened: as §4
CNE-2 [10] = experiment: Antiproliferative activity against human CNE2 cells at 3.45 uM by MTT assay; assay type: functional, cell-based; conditions: TDE = time-dependent effect
CNE-2 [11] = experiment: Induction of apoptosis in human CNE2 cells assessed as increase in caspase 9 activity at 50 uM upto 24 hrs; assay type: functional, cell-based
Procedure, shortened: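 CNE-2 cells were treated at 50 μM for 0, 2, 4, 8, 14 and 24 h, trypsinized, PBS-washed and lysed on ice for 15 min. Lysates were spun at 20,000g at 4 °C, and 0.1 mg protein (Bradford) was incubated with Ac-LEHD-pNA for 2 h at 37 °C. pNA release was recorded at A405.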

CNE-2 [12] = experiment: Induction of apoptosis in human CNE2 cells assessed as early stage apoptotic cell count at 5 uM after 24 hrs by Annexin-V-FITC/PI binding assay; assay type: functional; procedure, shortened: as §4
CNE-2 [13] = experiment: Induction of apoptosis in human CNE2 cells assessed as early stage apoptotic cell count at 10 uM after 24 hrs by Annexin-V-FITC/PI binding assay; assay type: functional; procedure, shortened: as §4
CNE-2 [14] = experiment: Induction of apoptosis in human CNE2 cells assessed as early stage apoptotic cell count at 25 uM after 24 hrs by Annexin-V-FITC/PI binding assay; assay type: functional; procedure, shortened: as §4
CNE-2 [15] = experiment: Induction of apoptosis in human CNE2 cells assessed as late stage apoptotic cell count at 50 uM after 24 hrs by Annexin-V-FITC/PI binding assay; assay type: functional; procedure, shortened: as §4
CNE-2 [16] = experiment: Induction of apoptosis in human CNE2 cells assessed as late stage apoptotic cell count at 5 uM after 24 hrs by Annexin-V-FITC/PI binding assay; assay type: functional; procedure, shortened: as §4
CNE-2 [17] = experiment: Induction of apoptosis in human CNE2 cells assessed as intracellular ROS production visualized by DCFH-DA after 30 hrs by FACS analysis; assay type: functional, cell-based
Procedure, shortened: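 CNE-2 cells were treated at 50 μM for 0–30 h (0, 2, 4, 6, 8, 13, 19, 24, 30 h), trypsinized, centrifuged and PBS-washed. They were loaded with DCFH-DA (10 μM) at 37 °C for 30 min, and the percentage of cells with higher DCF fluorescence was measured by FACS.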

CNE-2 [18] = experiment: Induction of apoptosis in human CNE2 cells assessed as late stage apoptotic cell count at 25 uM after 24 hrs by Annexin-V-FITC/PI binding assay; assay type: functional; procedure, shortened: as §4
CNE-2 [19] = experiment: Antiproliferative activity against human CNE2 cells at 5.06 uM by MTT assay; assay type: functional, cell-based; conditions: TDE = time-dependent effect
CNE-2 [20] = experiment: Antiproliferative activity against human CNE2 cells at 9.86 uM by MTT assay; assay type: functional, cell-based; conditions: TDE = time-dependent effect
Procedure, shortened: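 CNE-2 nasopharyngeal carcinoma cells were grown in DMEM with 10% FBS and penicillin/streptomycin at 37 °C under 5% CO2. Cells were seeded in 96-well plates and exposed to compound at 0.5–100 µM for 24, 48 or 72 h; tabulated values are from 72 h. MTT (5 mg/ml) was added for 4 h, formazan dissolved in DMSO, A595 read. IC50 reported as mean ± SEM, three experiments.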

Compound | IC50 [1] | IC50 [2] | other results
CC(C)OP(=O)(NCC(=O)Nc1ccc(/C=C/c2ccccc2)cc1)OC(C)C | 7.5 µM | 7.01 µM | 
CC(C)OP(=O)(NCCCCC(=O)Nc1ccc(/C=C/c2ccccc2)cc1)OC(C)C | 6.36 µM | 5.19 µM | Activity (CNE-2 [3]): Active; Activity [4]: 45.3%; Activity (CNE-2 [5]): Dose-dependent effect; IC50 (HeLa): 9.75 µM; IC50 (K562): 9.58 µM; Activity (CNE-2 [6]): tde; Activity (CNE-2 [7]): Active
COc1cc(/C=C/c2ccc(NC(=O)CCNP(=O)(OC(C)C)OC(C)C)cc2)cc(OC)c1 | 10.1 µM | 8.19 µM | 
COc1cc(/C=C/c2ccc(NC(=O)[C@@H](NP(=O)(OC(C)C)OC(C)C)C(C)C)cc2)cc(OC)c1 | 116 µM | 77.4 µM | 
CC(C)OP(=O)(NCCCC(=O)Nc1ccc(/C=C/c2ccccc2)cc1)OC(C)C | 9.03 µM | 6.47 µM | 
COc1cc(/C=C/c2ccc(NC(=O)CNP(=O)(OC(C)C)OC(C)C)cc2)cc(OC)c1 | 8.91 µM | 7.12 µM | 
COc1cc(/C=C/c2ccc(NC(=O)[C@H](C)NP(=O)(OC(C)C)OC(C)C)cc2)cc(OC)c1 | 29.2 µM | 11.7 µM | 
COc1cc(/C=C/c2ccc(NC(=O)CCCCNP(=O)(OC(C)C)OC(C)C)cc2)cc(OC)c1 | 5.67 µM | 3.45 µM | Activity (CNE-2 [8]): 22.51%; Activity (CNE-2 [3]): Active; Activity [4]: 91.6%; Activity (CNE-2 [9]): 18.78%; Activity (CNE-2 [5]): Dose-dependent effect; Activity (CNE-2 [10]): tde; IC50 (HeLa): 5.62 µM; IC50 (K562): 5.32 µM; Activity (CNE-2 [11]): Active; Activity (CNE-2 [12]): 6.45%; Activity (CNE-2 [13]): 16.24%; Activity (CNE-2 [14]): 21.24%; Activity (CNE-2 [15]): 66.79%; Activity (CNE-2 [16]): 9.86%; Activity (CNE-2 [17]): Active; Activity (CNE-2 [18]): 41.12%; Activity (CNE-2 [7]): Active
CC(C)OP(=O)(NCCC(=O)Nc1ccc(/C=C/c2ccccc2)cc1)OC(C)C | 29.8 µM | 6.81 µM | 
COc1cc(/C=C/c2ccc(NC(=O)[C@H](Cc3ccccc3)NP(=O)(OC(C)C)OC(C)C)cc2)cc(OC)c1 | 43.4 µM | 9.83 µM | 
COc1cc(/C=C/c2ccc(NC(=O)CCCCCNP(=O)(OC(C)C)OC(C)C)cc2)cc(OC)c1 | 6.37 µM | 5.06 µM | Activity (CNE-2 [3]): Active; Activity (CNE-2 [19]): tde; Activity [4]: 57%; Activity (CNE-2 [5]): Dose-dependent effect; IC50 (HeLa): 6.41 µM; IC50 (K562): 6.89 µM; Activity (CNE-2 [7]): Active
CC(C)OP(=O)(NCCCCCC(=O)Nc1ccc(/C=C/c2ccccc2)cc1)OC(C)C | 8.58 µM | 24.3 µM | 
Nc1ccc(/C=C/c2ccccc2)cc1 [(E)-4-STYRYLANILINE] | 54.5 µM | 98.7 µM | 
CC(C)OP(=O)(N[C@H](C(=O)Nc1ccc(/C=C/c2ccccc2)cc1)C(C)C)OC(C)C | 49.3 µM | 128 µM | 
CC(C)C[C@H](NP(=O)(OC(C)C)OC(C)C)C(=O)Nc1ccc(/C=C/c2ccccc2)cc1 | 54.3 µM | 65.6 µM | 
COc1cc(/C=C/c2ccc(NC(=O)[C@@H]3CCCN3P(=O)(OC(C)C)OC(C)C)cc2)cc(OC)c1 | 8.11 µM | 9.86 µM | Activity (CNE-2 [3]): Active; Activity [4]: 32.1%; Activity (CNE-2 [5]): Dose-dependent effect; IC50 (HeLa): 9.53 µM; IC50 (K562): 9.15 µM; Activity (CNE-2 [20]): tde; Activity (CNE-2 [7]): Active
CC(C)OP(=O)(N[C@@H](C)C(=O)Nc1ccc(/C=C/c2ccccc2)cc1)OC(C)C | 25.4 µM | 12.8 µM | 
COc1cc(/C=C/c2ccc(NC(=O)CCCNP(=O)(OC(C)C)OC(C)C)cc2)cc(OC)c1 | 12.3 µM | 15.2 µM | 
CC(C)OP(=O)(N[C@@H](Cc1ccccc1)C(=O)Nc1ccc(/C=C/c2ccccc2)cc1)OC(C)C | 83.7 µM | 92.1 µM | 
CC(C)OP(=O)(OC(C)C)N1CCC[C@H]1C(=O)Nc1ccc(/C=C/c2ccccc2)cc1 | 10.1 µM | 12.2 µM | 
Oc1ccc(/C=C/c2cc(O)cc(O)c2)cc1 [RESVERATROL] | 67.6 µM | 52.3 µM | 
COc1cc(/C=C/c2ccc(NC(=O)[C@H](CC(C)C)NP(=O)(OC(C)C)OC(C)C)cc2)cc(OC)c1 | 55.3 µM | 14.3 µM | 
